# Data from ChEMBL document CHEMBL1687781, “Comparative biochemical and computational study of the role of naturally occurring mutations at Ambler positions 104 and 170 in GES β-lactamases” (Antimicrob Agents Chemother, 2010).
# Legend:
# [1] = Activity of Beta-lactamase GES-7 K104, G170 mutant
# Summary of the method: (§1)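 Purified GES enzymes, released by mild sonication in 20 mM Tris pH 8.0, then Q-Sepharose and S-Sepharose chromatography, >95% pure by SDS-PAGE, in 50 mM KPi pH 7.6. Protein measured by Bradford. β-Lactam substrates hydrolysed at various concentrations, 25°C, in 50 mM NaCl, 50 mM MOPS pH 7.0.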
# [2] = Activity of Beta-lactamase GES-1 E104, G170 mutant; summary of the method: as §1
# [3] = test system: Escherichia coli; experiment: Antimicrobial activity against Escherichia coli DH5[alpha] transformed with pAC-ges1 plasmid encoding Beta-lactamase GES-1 E104, G170 mutant by Etest method; type: functional
# [4] = test system: Escherichia coli; experiment: Antimicrobial activity against Escherichia coli DH5[alpha] transformed with pAC-ges1 plasmid encoding Beta-lactamase GES-7 K104, G170 mutant by Etest method; type: functional
# [5] = Ratio of Kcat to Km for Beta-lactamase GES-2 E104, N170 mutant; summary of the method: as §1
# [6] = Activity of Beta-lactamase GES-5 E104, S170 mutant; summary of the method: as §1
# [7] = Ratio of Kcat to Km for Beta-lactamase GES-7 K104, G170 mutant; summary of the method: as §1
# [8] = Ratio of Kcat to Km for Beta-lactamase GES-5 E104, S170 mutant; summary of the method: as §1
# [9] = test system: Escherichia coli; experiment: Antimicrobial activity against Escherichia coli DH5[alpha] transformed with pAC-ges1 plasmid encoding Beta-lactamase GES-13 K104, N170 mutant by Etest method; type: functional
# [10] = test system: Escherichia coli; experiment: Antimicrobial activity against Escherichia coli DH5[alpha] by Etest method; type: functional
# [11] = Ratio of Kcat to Km for Beta-lactamase GES-6 K104, S170 mutant; summary of the method: as §1
# [12] = Activity of Beta-lactamase GES-13 K104, N170 mutant; summary of the method: as §1
# [13] = Ratio of Kcat to Km for Beta-lactamase GES-13 K104, N170 mutant; summary of the method: as §1
# [14] = Activity of Beta-lactamase GES-2 E104, N170 mutant; summary of the method: as §1
# [15] = test system: Escherichia coli; experiment: Antimicrobial activity against Escherichia coli DH5[alpha] transformed with pAC-ges1 plasmid encoding Beta-lactamase GES-6 K104, S170 mutant by Etest method; type: functional
# [16] = Activity of Beta-lactamase GES-6 K104, S170 mutant; summary of the method: as §1
# [17] = test system: Escherichia coli; experiment: Antimicrobial activity against Escherichia coli DH5[alpha] transformed with pAC-ges1 plasmid encoding Beta-lactamase GES-2 E104, N170 mutant by Etest method; type: functional
# [18] = Ratio of Kcat to Km for Beta-lactamase GES-1 E104, G170 mutant; summary of the method: as §1
# [19] = test system: Escherichia coli; experiment: Antimicrobial activity against Escherichia coli DH5[alpha] transformed with pAC-ges1 plasmid encoding Beta-lactamase GES-5 E104, S170 mutant by Etest method; type: functional
# [20] = Inhibition of Beta-lactamase GES-7 K104, G170 mutant preincubated for 5 mins before substrate addition using cephalothin substrate by spectrophotometry
# [21] = Inhibition of Beta-lactamase GES-6 K104, S170 mutant preincubated for 5 mins before substrate addition using cephalothin substrate by spectrophotometry
# [22] = Inhibition of Beta-lactamase GES-1 E104, G170 mutant preincubated for 5 mins before substrate addition using cephalothin substrate by spectrophotometry
# [23] = Inhibition of Beta-lactamase GES-13 K104, N170 mutant preincubated for 5 mins before substrate addition using cephalothin substrate by spectrophotometry
# [24] = Inhibition of Beta-lactamase GES-2 E104, N170 mutant preincubated for 5 mins before substrate addition using cephalothin substrate by spectrophotometry
# [25] = Inhibition of Beta-lactamase GES-5 E104, S170 mutant preincubated for 5 mins before substrate addition using cephalothin substrate by spectrophotometry
# [26] = test system: Escherichia coli; experiment: Antimicrobial activity against Escherichia coli DH5[alpha] in presence of at 2 ug/ml clavulanic acid by Etest method; type: functional
# [27] = test system: Escherichia coli; experiment: Antimicrobial activity against Escherichia coli DH5[alpha] transformed with pAC-ges1 plasmid encoding Beta-lactamase GES-6 K104, S170 mutant in presence of at 2 ug/ml clavulanic acid by Etest method; type: functional
# [28] = test system: Escherichia coli; experiment: Antimicrobial activity against Escherichia coli DH5[alpha] transformed with pAC-ges1 plasmid encoding Beta-lactamase GES-7 K104, G170 mutant in presence of at 2 ug/ml clavulanic acid by Etest method; type: functional
# [29] = test system: Escherichia coli; experiment: Antimicrobial activity against Escherichia coli DH5[alpha] transformed with pAC-ges1 plasmid encoding Beta-lactamase GES-2 E104, N170 mutant in presence of at 2 ug/ml clavulanic acid by Etest method; type: functional
# Summary of the method: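 MIC read by Etest per the manufacturer's instructions. Host was E. coli DH5α carrying the bla_GES gene cloned into the chloramphenicol- and tetracycline-resistant vector pACYC184, with the high-copy plasmid pBC-ges1 as the gene source. The inhibitor was held at a fixed 2 μg/ml.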
# [30] = test system: Escherichia coli; experiment: Antimicrobial activity against Escherichia coli DH5[alpha] transformed with pAC-ges1 plasmid encoding Beta-lactamase GES-5 E104, S170 mutant in presence of at 2 ug/ml clavulanic acid by Etest method; type: functional
# [31] = test system: Escherichia coli; experiment: Antimicrobial activity against Escherichia coli DH5[alpha] transformed with pAC-ges1 plasmid encoding Beta-lactamase GES-13 K104, N170 mutant in presence of at 2 ug/ml clavulanic acid by Etest method; type: functional
# [32] = test system: Escherichia coli; experiment: Antimicrobial activity against Escherichia coli DH5[alpha] transformed with pAC-ges1 plasmid encoding Beta-lactamase GES-1 E104, G170 mutant in presence of at 2 ug/ml clavulanic acid by Etest method; type: functional
SMILES,MIC [3] [µg/mL],MIC [4] [µg/mL],MIC [9] [µg/mL],MIC [10] [µg/mL],MIC [15] [µg/mL],MIC [17] [µg/mL],MIC [19] [µg/mL],IC50 [21] [nM],IC50 [22] [nM],IC50 [23] [nM],IC50 [24] [nM],IC50 [25] [nM],other results
CC(C)(O/N=C(\C(=O)N[C@@H]1C(=O)N2C(C(=O)[O-])=C(C[n+]3ccccc3)CS[C@H]12)c1csc(N)n1)C(=O)O [CEFTAZIDIME],8,> 256,32,0.12,4,0.5,0.75,–,–,–,–,–,Km [1]: 69.2 µM; kcat [1]: 132 s⁻¹; Km [2]: 137 µM; kcat [2]: 10.5 s⁻¹; kcat/Km [5]: 2000 M⁻¹ s⁻¹; Km [6]: 135 µM; kcat [6]: 0.24 s⁻¹; kcat/Km [7]: 1.9e+06 M⁻¹ s⁻¹; kcat/Km [8]: 2000 M⁻¹ s⁻¹; kcat/Km [11]: 63000 M⁻¹ s⁻¹; Km [12]: 229 µM; kcat [12]: 30.4 s⁻¹; kcat/Km [13]: 130000 M⁻¹ s⁻¹; Km [14]: 98.2 µM; kcat [14]: 0.21 s⁻¹; Km [16]: 149 µM; kcat [16]: 9.3 s⁻¹; kcat/Km [18]: 77000 M⁻¹ s⁻¹
O=C(O)[C@H]1/C(=C/CO)O[C@@H]2CC(=O)N21 [CLAVULANIC ACID],–,–,–,–,–,–,–,1700,100,90,80,500,IC50 [20]: 800 nM
C[C@@H](O)[C@H]1C(=O)N2C(C(=O)O)=C(SCCNC=N)C[C@H]12 [IMIPENEM ANHYDROUS],0.25,0.125,0.25,0.064,0.5,0.5,1.5,–,–,–,–,–,Km [2]: 1.2 µM; kcat [2]: 0.006 s⁻¹; kcat/Km [5]: 20000 M⁻¹ s⁻¹; Km [6]: 1.27 µM; kcat [6]: 0.332 s⁻¹; kcat/Km [8]: 260000 M⁻¹ s⁻¹; kcat/Km [11]: 42000 M⁻¹ s⁻¹; Km [12]: 3.1 µM; kcat [12]: 0.009 s⁻¹; kcat/Km [13]: 3000 M⁻¹ s⁻¹; Km [14]: 0.87 µM; kcat [14]: 0.016 s⁻¹; Km [16]: 3.92 µM; kcat [16]: 0.166 s⁻¹; kcat/Km [18]: 5000 M⁻¹ s⁻¹
C[C@@H](O)[C@H]1C(=O)N2C(C(=O)O)=C(S[C@@H]3CN[C@H](C(=O)N(C)C)C3)[C@H](C)[C@H]12 [MEROPENEM],0.016,0.016,0.023,0.008,0.047,0.032,0.094,–,–,–,–,–,–
CC1(C)[C@H](C(=O)O)N2C(=O)C[C@H]2S1(=O)=O [SULBACTAM],–,–,–,–,–,–,–,8000,1500,300,500,4500,–
C[C@]1(Cn2ccnn2)[C@H](C(=O)O)N2C(=O)C[C@H]2S1(=O)=O [TAZOBACTAM],–,–,–,–,–,–,–,500,30,40,30,500,IC50 [20]: 60 nM
CC1(C)S[C@@H]2[C@H](NC(=O)[C@H](C(=O)O)c3ccsc3)C(=O)N2[C@H]1C(=O)O [TICARCILLIN],> 256,> 256,> 256,4,> 256,> 256,> 256,–,–,–,–,–,MIC [26]: 4 µg/mL; MIC [27]: > 256 µg/mL; MIC [28]: > 256 µg/mL; MIC [29]: 1.5 µg/mL; MIC [30]: 16 µg/mL; MIC [31]: 8 µg/mL; MIC [32]: 6 µg/mL
